# The EternaBench riboswitch data
# System: MS2 coat protein
# Experiment: apparent Kd, MS2 coat protein; higher = weaker binding; RNA-MaP array; FMN 200 µM where present
# How it was run: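 The apparent Kd is the median of filtered binding-curve fits, one per cluster, to green signal normalised to red-channel RNA signal and control-cluster median Fmax. The clusters were on Illumina sequencing chips, and stalled E. coli RNA polymerase had transcribed the designs on them. Titration used SNAP-549-labelled MS2 coat protein from 0.7 or 1.5 nM, doubling to 3 µM, without and then with constant ligand, in 100 mM Tris-HCl pH 7.5, 80 mM KCl, 4 mM MgCl2, BSA, DTT, yeast tRNA and Tween-20.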
# [1] = designed as: ON switch for flavin mononucleotide, no ligand
# [2] = ligand present: flavin mononucleotide, designed as: ON switch for flavin mononucleotide
# [3] = designed as: OFF switch for flavin mononucleotide, no ligand
# [4] = ligand present: flavin mononucleotide, designed as: OFF switch for flavin mononucleotide
Sequence,apparent Kd [1] [nM],apparent Kd [2] [nM],apparent Kd [3] [nM],apparent Kd [4] [nM]
UUUGUCAUCGAGAAGGCCUCAACAUGAGGAUCACCCAUGUUGUAAUAUGGGAGGAUAUCGAUGAUACAGCUACGUUUCGUAAAA,20,5.58,–,–
GGAGCACAUAUUAACAUGAGGAUCACCCAUGUCAAAAGACAUGAGGAUAUGGAUCCGAAAAGGAUCUAGAAGGCAUGGUGCUCC,690,22.1,–,–
CGGUACACAGGAUAUAACGUCUGCAACAUGAGGAUCACCCAUGUUGUCCAAACGUUGCGGUUAGAAGGGUGGGCGC,–,–,30.7,70.8
AAGAAGUGAGGAUAUGCUGACAAUAUGAAGACUUGAGGUAUGCAGAAGGCACAUGAGGAUCACCCAUGUAAGAA,–,–,30,29.7
CUUUUGUGAGGAUAUUAGUAGUAAAUAAAUAAAAUUACUACUGAGAAGGCACAUGAGGAUCACCCAUGUUCUUC,–,–,19.4,93.8
GGAGACCUCACAGGAUAUGCUGGACUUUGUCCAGCAGAAGGGUGAAAACAUGAGGAUCACCCAUGUAUGGUCUCCAAAUUUAAG,190,15.3,–,–
UUCGUGGCAUCUCGCGCAUGUCCACAUGAGGAUCACCCAUGUCAGGAUAUACGGAAUGUCGUUCCGUAGAAGGGACAAGGGCUG,–,–,139,112
GACUGCCGAGGAUAUACAUGAGGAUCACCCAUGUGCUUCAGUAUCGAAAGAUGCAUGGGUAGAAGGCGGUAGUC,–,–,391,284
GGCGGCGCGGGCCACCGCAGGGCCAGAAGGACAUGAGGAUCACCCAUGUGGCAGAACAGGGCGGUGUAGGAUAUGGCAGGCUCG,–,–,35.5,76.2
ACUUGUUAUUUAAUCAUUGAAUUGUAGGAUAUACUUACAUGAGGAUCACCCAUGUUAACAUGGAUGUAGAAGGACAUCUCAUUU,–,–,98.9,55.1
ACAUGACAUGAGGAUCACCCAUGUGAGGAUAUGCGAAAAAAAAAAAAAAAAAAAAUUGGCAGAAGGCACAAAAU,–,–,167,180
CGACGAGUGGAGAAGGACUUUGACUAGUACAGGGUAGGAUAUCCACAUGAGGAUCACCCAUGUAGGAUACUUAUUGGGCCGCCU,–,–,10.3,49
UUAUACAUUCGAGGAUAUCGGUGAGAAAUCUUUCGAGAAGGCGAUUCAUGAUUUAUUAUCCUGGACAUGAGGAUCACCCAUGUA,79.8,60.9,–,–
UUUACAUUACGAGGAUAUCAAUUAUUUCAUGUAUGAGAAGGCGUUAUUUUUACUACCUUACAUGAGGAUCACCCAUGUUUCAUU,62.8,27.8,–,–
AAUAUGAGCUGGAAUAAAACCUUGACAUGAGGAUCACCCAUGUAGGAUAUCAGCACGAUAAGUGCUGAGAAGGACAACCAGCUC,–,–,14.4,15.6
GGAUAUGUCGUCUACAUGAGGAUCACCCAUGUCGAUAGACAUGAGGAUAUUGAUAAGAAUUGUAUCGAGAAGGUAUGUAGGUCC,19.3,26.7,–,–
AAACCUUCUGAGGAUAUCUGAGGCCCUGCGCUUAGAGAAGGUAGUACAUGAGGAUCACCCAUGUCCGCGCUGGG,–,–,16.3,17.9
GUGAAACAUGAGGAUCACCCAUGUGAGGAUAUGUUUUAGUAAUGAUGAAAGUAAAUCUACAGAAGGCACAAUGG,–,–,75.8,117
AGAUCACAUGAGGAUCACCCAUGUGAGGAUAUGAUACUAUGUACUUCGGUACAUAGUAUCAGAAGGCAUGUGGA,–,–,56.7,109

Sequence,apparent Kd [1] [nM],apparent Kd [2] [nM],apparent Kd [3] [nM],apparent Kd [4] [nM]
CAGGAUAGAGGAUAUACAUAGAUACAGAUUCAUGUGAUCCUACAUGAGGAUCACCCAUGUAGAAGGCUAACCUG,–,–,288,82.2
GUCGUGUGAGGAUAUGAUUUUUCGGCGGGCUUGCGUCUGCUUCAGAAGGCACAUGAGGAUCACCCAUGUUUGUC,–,–,12,29.5
CUAUUGGCAGGAUAUGCUUUUUUAGACAUGAGGAUCACCCAUGUGAUGAAUUUUGGGUUUGCAGAAGGGCCUGAGU,–,–,67.1,100
AAAUGGGCGUAGGAUAUGAGAUGGUCUAGCAGCUCAGAAGGACGCACAUGAGGAUCACCCAUGUGAUCGGACUA,–,–,–,224
GGGCCCGGAGGAUAUACAUGAGGAUCACCCAUGUAGGGCCCGGGUAUUCCCGGGCCCUGUAGAAGGCCGGGUUU,–,–,14.3,18.8
GACACUAUGUUUGUCAGAUAGAGAGAGGAUAUGGCUCAUGUGACAUGAGGAUCACCCAUGUAUAAUCAGAAGGCUCGAGUACGA,45.9,16.3,–,–
CUUAAGCUGGCAAGGGCUGGUGAAGAGGAUAUACAUGCUAAGCGAACCACAUGAGGAUCACCCAUGUAGAAGGCUUCCCAGAAA,–,–,159,111
ACAUGCGGAUGAGGAUAUUCAUUCAUGAGGAUAGAAGAAGGCAUACAUGAGGAUCACCCAUGUAUACGCAUGAGGAUCCCUUAU,–,–,24.8,32.7
UGGUACUAGGGAGGAUAUGGGAAGAUACAUGAGGAUCACCCAUGUAUAAGAAUGCCGAGAGGCAACUAGAAGGCCCUAGUACCU,10.8,5.48,–,–
AGUCAUACAGGAUAUACAUGAGGAUCACCCAUGUAUAUCCAAAAAAAAUGAUCCUCAUGUAGAAGGGUAUGACA,–,–,15.9,10.5
UACGUACAGAAGUACUCCGGGUCCAGAAGGGACAUGAGGAUCACCCAUGUACCGUUGAUUGCUUGUCAGGAUAUGGACCCGGCC,–,–,7.29,28.5
UUUUACAUAGGAUAUAGUUUGUUGUACAUGAGGAUCACCCAUGUUUUUGUUUGUGCUUUUCUAGAAGGAUGUUUCU,–,–,29.2,25.4
CCGGUGUCAGGAUAUACGCCAACCACUGAAAAGGUAUGGGCGUAGAAGGGACAUGAGGAUCACCCAUGUCAGUC,–,–,22.8,36.3
GUGGUGCAUAUACGUGGAUGUACAUGAGGAUCACCCAUGUGAGAGGAUAUGCGGAUACUAGCUCAGCAGAAGGCUUACAAAUGA,–,–,15.2,45.8
CCAAGAAUAGGAUAUACACGAUGUCAGCUUCUAUACAUCGCACAUGAGGAUCACCCAUGUAGAAGGGUUCUCUC,–,–,735,823
CCGGAAAUGCAGGAUAUCGUAUCGGAAACGAUACGAGAAGGGUAUACAUGAGGAUCACCCAUGUGUCCUACCGG,–,–,22.6,21.4
CGCUAUUAUGUAGGAUAUACAUUUUUUAUGUAUGUAGAAGGACAUGAGGAUCACCCAUGUAAAUAAAUUUUAAUUAUCAUAGCG,–,–,21.9,18.3
CUAGUACAUGAGGAUCACCCAUGUCAGGAUAUUGGAUAUGACAUGGAAAACAUGUUUACAAGAAGGGACUAUAG,–,–,285,290
GUAAUUAUAUAGGAUAUCGAUUUUAUUAUUUAACGAGAAGGAUGAACAUGAGGAUCACCCAUGUGGUAUCAUGG,–,–,164,177

Sequence,apparent Kd [1] [nM],apparent Kd [2] [nM],apparent Kd [3] [nM],apparent Kd [4] [nM]
AAUAUAGAGCUGGAAUAAAACACAACAUGAGGAUCACCCAUGUAGGAUAUCAGCACGAUAAGUGCUGAGAAGGACAUCCAGCUC,–,–,14.7,14.2
GGAUAUAUACAGGAGGAUAUGAGAACAAAGACAUGAGGAUCACCCAUGUACAAAAGGUGGAACAAUCAGAAGGUCUAAACAACAAA,78.3,69,–,–
GGCGAACGGGCUUACAUGAGGAUCACCCAUGUAGACUCAUGGUAGGAUAUGCUGUACAAAGUACAGCAGAAGGGCCGGUGAGCU,89.1,43.5,–,–
AAUUUACAUGAGGAUCACCCAUGUGAGGAUAUGAUACUAUGUACUUCGGUACAUAGUAUCAGAAGGCAUGUGGA,–,–,129,37.1
UUUUUACAUGAGGAUCACCCAUGUCAGGAUAUUCUUAUAUUUUAUUAUUUUAUUUUUUGAAGAAGGGACUAUUA,–,–,118,70.5
AGCAGACGAGGAUAUAGAUUUGUUAACAUGAGGAUCACCCAUGUGAUCGAUUAAUCAUAUUUAGAAGGUGUCUGCU,–,–,37.7,154
AUGCUAUACGAAGGAUAUGGUUACAUGAGGAUCACCCAUGUAAUUCUUGUGAUCUUGUUUAAGUUCCAGAAGGUCGUAUAGCUA,–,–,29.1,88.2
UUUUAACAUGAGGAUCACCCAUGUGAGGAUAUCGAAAUUUAUAUUAAUAUUUUUAAUUCGAGAAGGCACAUUUU,–,–,116,118
GGAUAGGACAGAGGAUAUACGUGCUAGAGAUACUAGCAAAAUUUCCUCACAUGAGGAUCACCCAUGUAGAAGGCUGUCCUAUGG,–,–,16.6,402
AUAUUGUGAGGAUAUCCAAUAUAUGACAUGAGGAUCACCCAUGUUUCCACUCGUACCUCCGGAGAAGGCACAUUUU,–,–,27,24
GAGCGGGAAACAUGAGGAUCACCCAUGUAGUAAAUCCUCACGUAGGAUAUGCACACGAGAAGUGUGCAGAAGGGCGACCCGGUC,–,–,79.6,183
AGUCGGAGCAGAGGAUAUACAUGAGGAUCACCCAUGUAAUAUGAUCUAGCCAGGAAACUGGCAAUGUAGAAGGCUGCUCCGACA,–,–,92.3,797
UGGUACAUCGGAGGAUAUCAUGUAUAUACAUGAGGAUCACCCAUGUCGAUGGAGACAUCGGAGAUUGAGAAGGCCGAUGUACCU,799,33.3,–,–
UCGACUAGCGCCAGUCGAACAUGAGGAUCACCCAUGUACUCCAGAAGGCCGCCCAAGAACGGAGUGGAGGAUAUGGAGGUUCUC,42.9,30.4,–,–
GUCAGCUCGUGAGGAUAUACAUCACUGCUUCGGCAGUGUAUUAAGAUUACAUGAGGAUCACCCAUGUAGAAGGCACGAGCUGAU,–,–,17.4,23.9
UACAGCUUGACAGGAUAUACAUGACUGCGAAAGCAGUCUAUCUUAAUAACAUGAGGAUCACCCAUGUAGAAGGGUCGAGCUGUA,–,–,17.6,27
GUGGCCCAGGCACAGGAUAUGUUUCUCGUAACAUGAGGAUCACCCAUGUGCCUAUGAGAUUGUUUGCAGAAGGGUGCACGCCACG,449,24,–,–
AAUAACAGAGGAUAUACUAUUUUAUGUAUUUAUUAUUUUAAACAUGAGGAUCACCCAUGUAGAAGGCUGAAUAA,–,–,19.8,20.7
